Experimental data as given in ChEMBL document CHEMBL5357037, “Scaffold hopping based designing of selective ALDH1A1 inhibitors to overcome cyclophosphamide resistance: synthesis and biological evaluation” (RSC Med Chem, 2024).
Calls of active or inactive are those of the source. The calls are words filed in the database; no cut-off is given here.

Tests used:
[1] = target: T1, Aldehyde dehydrogenase, dimeric NADP-preferring (Homo sapiens) (UniProt P30838); experiment: Inhibition of human ALDH3A1 using 4-nitrobenzaldehyde as substrate at 100 uM preincubated with enzyme for 15 mins followed by substrate addition in presence of NAD+ and measured for 5 mins by spectrophotometric analysis; settings: time 20.0 min
T1 sequence (whole entry): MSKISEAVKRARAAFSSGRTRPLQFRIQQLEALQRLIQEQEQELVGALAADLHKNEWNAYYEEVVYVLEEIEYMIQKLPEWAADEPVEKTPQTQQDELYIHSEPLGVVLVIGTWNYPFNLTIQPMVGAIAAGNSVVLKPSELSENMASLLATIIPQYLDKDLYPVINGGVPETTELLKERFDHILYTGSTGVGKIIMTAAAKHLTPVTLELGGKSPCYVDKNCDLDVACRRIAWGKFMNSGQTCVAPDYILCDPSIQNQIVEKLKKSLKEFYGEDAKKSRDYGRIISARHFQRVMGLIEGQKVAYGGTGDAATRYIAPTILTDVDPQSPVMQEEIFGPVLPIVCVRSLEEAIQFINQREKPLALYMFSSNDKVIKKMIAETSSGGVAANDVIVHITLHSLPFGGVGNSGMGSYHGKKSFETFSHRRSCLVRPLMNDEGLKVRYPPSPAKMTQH
Summary of the method: (§1)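 Human recombinant ALDH1A1, ALDH2 or ALDH3A1 preincubated with test compounds for 15 min at 25 °C. NADH absorbance read kinetically for 5 min. IC50 fitted from five concentrations vs %inhibition. Single-point final concentrations were 10 μM for ALDH1A1 and 100 μM for ALDH2 and ALDH3A1.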

[2] = Lipid-water partition coefficient, logP of the compound; format: physicochemical
[3] = target: T2, Aldehyde dehydrogenase, mitochondrial (Homo sapiens) (UniProt P05091); experiment: Inhibition of human ALDH2 using acetaldehyde as substrate at 100 uM preincubated with enzyme for 15 mins followed by substrate addition in presence of NAD+ and measured for 5 mins by spectrophotometric analysis; settings: time 20.0 min; summary of the method: as §1
T2 sequence (whole entry): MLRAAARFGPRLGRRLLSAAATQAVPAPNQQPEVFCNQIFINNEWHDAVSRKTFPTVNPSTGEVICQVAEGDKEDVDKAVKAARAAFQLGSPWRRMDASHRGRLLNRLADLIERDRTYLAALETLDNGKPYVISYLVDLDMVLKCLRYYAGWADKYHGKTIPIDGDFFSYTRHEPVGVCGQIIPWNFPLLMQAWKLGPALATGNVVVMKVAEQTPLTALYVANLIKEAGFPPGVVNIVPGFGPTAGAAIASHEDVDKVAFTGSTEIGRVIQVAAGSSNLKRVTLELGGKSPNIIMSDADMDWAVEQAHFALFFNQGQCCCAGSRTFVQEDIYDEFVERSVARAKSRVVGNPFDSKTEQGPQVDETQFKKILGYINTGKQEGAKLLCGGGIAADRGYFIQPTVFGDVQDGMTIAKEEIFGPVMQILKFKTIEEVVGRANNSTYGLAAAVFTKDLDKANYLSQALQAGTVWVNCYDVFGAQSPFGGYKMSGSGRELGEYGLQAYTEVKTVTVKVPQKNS

[4] = target: T3, Aldehyde dehydrogenase 1A1 (Homo sapiens) (UniProt P00352); experiment: Inhibition of human ALDH1A1 using propionaldehyde as substrate at 10 uM preincubated with enzyme for 15 mins followed by substrate addition in presence of NAD+ and measured for 5 mins by spectrophotometric analysis; settings: time 20.0 min; summary of the method: as §1
T3 sequence (whole entry): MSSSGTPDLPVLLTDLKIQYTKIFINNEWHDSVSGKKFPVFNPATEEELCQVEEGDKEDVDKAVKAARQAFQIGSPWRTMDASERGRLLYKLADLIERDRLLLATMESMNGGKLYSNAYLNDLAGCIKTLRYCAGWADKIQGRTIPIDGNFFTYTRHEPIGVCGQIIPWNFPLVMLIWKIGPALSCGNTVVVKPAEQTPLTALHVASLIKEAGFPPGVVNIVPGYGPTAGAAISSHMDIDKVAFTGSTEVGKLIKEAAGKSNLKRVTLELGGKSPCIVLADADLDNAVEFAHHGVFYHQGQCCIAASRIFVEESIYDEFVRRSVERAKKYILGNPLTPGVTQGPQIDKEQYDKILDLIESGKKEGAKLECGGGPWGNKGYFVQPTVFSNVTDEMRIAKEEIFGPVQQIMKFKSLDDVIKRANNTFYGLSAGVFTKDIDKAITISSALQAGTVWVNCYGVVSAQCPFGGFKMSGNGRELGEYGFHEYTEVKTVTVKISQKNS

[5] = target: T4, Aldehyde dehydrogenase 1A1 (Homo sapiens, UniProt P00352); experiment: Inhibition of human ALDH1A1 using propionaldehyde as substrate preincubated with enzyme for 15 mins followed by substrate addition in presence of NAD+ and measured for 5 mins by spectrophotometric analysis; summary of the method: as §1
T4 sequence (P00352 whole entry): T3 sequence (whole entry)

[6] = target: T5, Aldehyde dehydrogenase, mitochondrial (Homo sapiens, UniProt P05091); experiment: Inhibition of human ALDH2 using acetaldehyde as substrate preincubated with enzyme for 15 mins followed by substrate addition in presence of NAD+ and measured for 5 mins by spectrophotometric analysis; summary of the method: as §1
T5 sequence (P05091 whole entry): T2 sequence (whole entry)

A549 [7] = experiment: Reversal of Mafosfamide resistance in human A549 cells assessed as increase in Mafosfamide sensitivity by measuring reduction in cell viability measured after 19 hrs in presence of Mafosfamide by MTT assay; format: functional, cell-based
Summary of the method: (§2)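 A549 and MIA PaCa-2 cells, chosen for high ALDH1A1 expression, were obtained from NCCS. Viability was measured by MTT. Combination arms paired mafosfamide with ALDH1A1 inhibitors. Combination indices were calculated with the Chou–Talalay equation.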

A549 [8] = experiment: Synergistic anticancer activity against human A549 cells assessed as combination index incubated for 19 hrs in presence of Mafosfamide by MTT assay; format: functional; summary of the method: as §2
MIA PaCa-2 [9] = experiment: Synergistic anticancer activity against human MIAPaCa-2 cells assessed as combination index incubated for 19 hrs in presence of Mafosfamide by MTT assay; format: functional; summary of the method: as §2
A549 [10] = experiment: Anticancer activity against human A549 cells assessed as reduction in cell viability at 370 uM incubated for 19 hrs by MTT assay; format: functional, cell-based
MIA PaCa-2 [11] = experiment: Reversal of Mafosfamide resistance in human MIAPaCa-2 cells assessed as increase in Mafosfamide sensitivity by measuring reduction in cell viability measured after 19 hrs in presence of Mafosfamide by MTT assay; format: functional, cell-based; summary of the method: as §2
MIA PaCa-2 [12] = experiment: Anticancer activity against human MIAPaCa-2 cells assessed as reduction in cell viability at 315 uM incubated for 19 hrs by MTT assay; format: functional, cell-based
[13] = target: T6, Aldehyde dehydrogenase, dimeric NADP-preferring (Homo sapiens, UniProt P30838); experiment: Inhibition of human ALDH3A1 using 4-nitrobenzaldehyde as substrate preincubated with enzyme for 15 mins followed by substrate addition in presence of NAD+ and measured for 5 mins by spectrophotometric analysis; summary of the method: as §1
T6 sequence (P30838 whole entry): T1 sequence (whole entry)

MIA PaCa-2 [14] = experiment: Anticancer activity against human MIAPaCa-2 cells assessed as reduction in cell viability incubated for 19 hrs by MTT assay; format: functional, cell-based; summary of the method: as §2
A549 [15] = experiment: Anticancer activity against human A549 cells assessed as reduction in cell viability incubated for 19 hrs by MTT assay; format: functional, cell-based; summary of the method: as §2

inhibition [1]	logP [2]	inhibition [3]	inhibition [4]	IC50 [5] [µM]	IC50 [6]	IC50 [13]	IC50 ([6]; read-out: IC50) [µM]	IC50 ([13]; read-out: IC50) [µM]	Compound	Activity (A549 [7])	CI (A549 [8])	CI (MIA PaCa-2 [9])	Activity (A549 [10])	Activity (MIA PaCa-2 [11])	Activity (MIA PaCa-2 [12])	Activity (MIA PaCa-2 [14])	Activity (A549 [15])
	4.73			0.32	Not Active	Not Active			Clc1ccc(-c2nc3ccccc3n2Cc2ccccc2)cc1	Active	0.91	0.98	Active	Active	Active		
	4.19			1.63	Not Active	Not Active			COc1ccc(-c2nc3ccccc3n2Cc2ccccc2)cc1	Active	0.74	0.84		Active		inactive	inactive

More lines, now with the values behind:

Compound	inhibition [1]	logP [2]	inhibition [3]	inhibition [4]	IC50 [5] [µM]	IC50 [6]	IC50 [13]	IC50 ([6]; read-out: IC50) [µM]	IC50 ([13]; read-out: IC50) [µM]	Activity (A549 [7])	CI (A549 [8])	CI (MIA PaCa-2 [9])	Activity (A549 [10])	Activity (MIA PaCa-2 [11])	Activity (MIA PaCa-2 [12])	Activity (MIA PaCa-2 [14])	Activity (A549 [15])
CN(C)c1ccc(Cn2c(-c3ccc(N(C)C)cc3)nc3ccccc32)cc1	inactive	4.02	inactive	inactive													
c1ccc(Cn2c(-c3ccccc3)nc3ccccc32)cc1		4.19			8.67			95.6	98.3								
CN(C)c1ccc(-c2nc3ccccc3n2Cc2ccccc2)cc1		4.17			0.55	Not Active	Not Active			Active	0.69	0.81		Active		inactive	inactive
CC(C)CCn1c(CN2CCN(C(=O)C3CC3)CC2)nc2c1c(=O)n(C)c(=O)n2C										Active				Active			
